Source: ChEMBL document CHEMBL1134766, “Synthesis of 2beta-acyl-3beta-(substituted naphthyl)-8-azabicyclo[3.2.1]octanes and their binding affinities at dopamine and serotonin transport sites” (J Med Chem, 2001)

Experiments:
[1] = target: Sodium-dependent serotonin transporter (Rattus norvegicus, UniProt P31652); test: Affinity for the displacement of [3H]paroxetine binding to serotonin transporter (SERT) in rat frontal cortex membranes; type: cell membranes, Membrane
How it was run: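 Displacement of 0.4 nM [3H]paroxetine in frontal cortex membranes (50 mg original wet weight) dissected from frozen Sprague-Dawley rat brains, using 7-10 analogue concentrations. Nonspecific binding was defined with 10 µM fluoxetine. Ki was obtained by nonlinear curve fitting and the Cheng-Prusoff equation. Values are mean ± SEM of ≥3 experiments, each in triplicate.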

[2] = target: Sodium-dependent dopamine transporter (Rattus norvegicus, UniProt P23977); test: Inhibitory activity in displacing [125I]- RTI-55 binding to dopamine transporter in rat striatal membranes; type: cell membranes, Striatum, Membrane
How it was run: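 Nonspecific binding was defined with 1 µM WF-23. Curves were fitted by nonlinear regression, and IC50 is reported because binding at this transporter is multiphasic. Values are mean ± SEM of ≥3 experiments, each run in triplicate.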

[3] = target: Norepinephrine transporter (Rattus norvegicus, UniProt Q9WTR4); test: Affinity for the displacement of [3H]paroxetine binding to norepinephrine transporter (NET) in rat frontal cortex membranes; type: cell membranes, Membrane
[4] = target: Monoamine transporters; serotonin & dopamine (Rattus norvegicus) (UniProt P31652+P23977); test: SERT/DAT (serotonin transporter/dopamine transporter) binding potency ratio; type: protein assay
Sequence of Monoamine transporters; serotonin & dopamine (Rattus norvegicus) (P23977 whole entry, looked up): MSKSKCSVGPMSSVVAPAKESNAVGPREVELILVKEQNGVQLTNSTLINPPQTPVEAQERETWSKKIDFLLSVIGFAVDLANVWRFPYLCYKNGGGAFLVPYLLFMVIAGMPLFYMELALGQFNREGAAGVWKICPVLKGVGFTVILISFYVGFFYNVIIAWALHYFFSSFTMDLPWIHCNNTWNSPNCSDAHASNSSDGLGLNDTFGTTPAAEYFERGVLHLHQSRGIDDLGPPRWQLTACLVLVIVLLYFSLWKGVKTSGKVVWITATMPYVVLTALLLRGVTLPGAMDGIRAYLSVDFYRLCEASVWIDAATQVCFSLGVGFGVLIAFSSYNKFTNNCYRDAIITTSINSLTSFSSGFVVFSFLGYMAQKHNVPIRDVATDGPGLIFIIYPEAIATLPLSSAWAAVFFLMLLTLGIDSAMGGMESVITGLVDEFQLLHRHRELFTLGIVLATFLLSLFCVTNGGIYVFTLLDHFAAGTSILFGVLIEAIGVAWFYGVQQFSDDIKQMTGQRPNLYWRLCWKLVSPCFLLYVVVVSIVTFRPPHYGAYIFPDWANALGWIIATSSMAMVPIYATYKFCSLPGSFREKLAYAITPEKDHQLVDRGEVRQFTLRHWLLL
Sequence of Monoamine transporters; serotonin & dopamine (Rattus norvegicus) (P31652 whole entry, looked up): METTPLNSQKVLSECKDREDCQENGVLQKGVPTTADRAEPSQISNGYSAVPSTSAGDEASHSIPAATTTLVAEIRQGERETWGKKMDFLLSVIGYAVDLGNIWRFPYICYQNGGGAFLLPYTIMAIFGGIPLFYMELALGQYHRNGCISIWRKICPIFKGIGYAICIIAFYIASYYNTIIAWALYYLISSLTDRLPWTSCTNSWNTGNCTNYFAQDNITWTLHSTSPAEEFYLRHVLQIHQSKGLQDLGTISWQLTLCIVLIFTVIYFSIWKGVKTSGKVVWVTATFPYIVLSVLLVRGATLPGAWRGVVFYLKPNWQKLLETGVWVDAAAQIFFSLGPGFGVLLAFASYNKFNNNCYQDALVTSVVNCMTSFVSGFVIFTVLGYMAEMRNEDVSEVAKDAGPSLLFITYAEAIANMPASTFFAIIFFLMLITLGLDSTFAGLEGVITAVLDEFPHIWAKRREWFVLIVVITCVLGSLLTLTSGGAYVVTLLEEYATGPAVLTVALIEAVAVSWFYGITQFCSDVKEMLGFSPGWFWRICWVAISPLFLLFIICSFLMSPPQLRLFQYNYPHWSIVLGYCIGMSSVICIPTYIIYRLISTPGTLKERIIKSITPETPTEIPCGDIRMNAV

Sequence of Sodium-dependent dopamine transporter (P23977 whole entry): as the sequence (P23977 whole entry, looked up) above
Sequence of Norepinephrine transporter (Q9WTR4 whole entry): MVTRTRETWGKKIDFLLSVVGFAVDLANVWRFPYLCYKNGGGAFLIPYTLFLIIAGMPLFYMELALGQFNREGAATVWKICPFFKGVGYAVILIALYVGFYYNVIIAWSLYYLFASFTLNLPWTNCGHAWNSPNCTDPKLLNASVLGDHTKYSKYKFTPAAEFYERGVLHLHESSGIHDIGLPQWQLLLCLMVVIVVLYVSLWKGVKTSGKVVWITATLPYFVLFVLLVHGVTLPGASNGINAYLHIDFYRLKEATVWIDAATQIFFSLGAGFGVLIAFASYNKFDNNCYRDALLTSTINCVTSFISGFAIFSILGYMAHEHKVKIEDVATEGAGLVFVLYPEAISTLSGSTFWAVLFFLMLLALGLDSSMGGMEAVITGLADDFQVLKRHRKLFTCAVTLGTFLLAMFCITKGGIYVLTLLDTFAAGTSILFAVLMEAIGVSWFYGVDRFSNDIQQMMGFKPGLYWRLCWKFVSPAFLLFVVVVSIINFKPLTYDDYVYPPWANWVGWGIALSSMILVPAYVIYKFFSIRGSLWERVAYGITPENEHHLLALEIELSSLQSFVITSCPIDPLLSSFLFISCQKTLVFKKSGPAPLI
Sequence of Sodium-dependent serotonin transporter (P31652 whole entry): as the sequence (P31652 whole entry, looked up) above

CCC(=O)C1C(c2ccc3ccccc3c2)CC2CCC1N2C (stereo in doubt) [listing 1 of 2 here]
Ki [1]: 16.4 nM
IC50 [2]: 2.51 nM
Ki [3]: 68 nM

CC(=O)C1C(c2ccc3ccccc3c2)CC2CCC1N2C (configuration not stated)
Potency ratio [4]: 1.2
IC50 [2]: 1.27 nM
Ki [3]: 4.9 nM

CCC(=O)C1C(c2ccc3ccc(I)cc3c2)CC2CCC1N2C (configuration not stated)
Ki [1]: 0.47 nM
Potency ratio [4]: 0.5
IC50 [2]: 0.45 nM

CCC(=O)C1C(c2ccc3c(I)c(OC)ccc3c2)CC2CCC1N2C (configuration not stated)
Ki [1]: 2.27 nM
Potency ratio [4]: 0.6
IC50 [2]: 1.31 nM
Ki [3]: 781 nM

CC(=O)C1C(c2cccc3ccccc23)CC2CCC1N2C (stereo in doubt; form 2) [listing 1 of 2 here]
Potency ratio [4]: 0.4

C=C(C)c1c(OC)ccc2cc(C3CC4CCC(C3C(=O)CC)N4C)ccc12 (configuration not stated)
Ki [1]: 88 nM
Potency ratio [4]: 0.5
IC50 [2]: 45 nM
Ki [3]: 2330 nM

CCC(=O)C1C(c2ccc3cc(I)ccc3c2)CC2CCC1N2C (configuration not stated)
Ki [1]: 0.37 nM
Potency ratio [4]: 1
IC50 [2]: 0.35 nM

CCC(=O)C1C(c2ccc3cc(C(C)C)ccc3c2)CC2CCC1N2C (configuration not stated)
Ki [1]: 1.97 nM
Potency ratio [4]: 0.2
IC50 [2]: 0.39 nM

CCC(=O)C1C(c2ccc3c(C(C)=O)c(OC)ccc3c2)CC2CCC1N2C (configuration not stated)
Ki [1]: 15.8 nM
Potency ratio [4]: 0.8
IC50 [2]: 12.6 nM
Ki [3]: 498 nM

CC(=O)C1C(c2cccc3ccccc23)CC2CCC1N2C (stereo in doubt; form 2) [listing 2 of 2 here]
Ki [3]: 165 nM

CCC(=O)C1C(c2ccc3cc(CC)ccc3c2)CC2CCC1N2C (configuration not stated)
Ki [1]: 0.38 nM
Potency ratio [4]: 0.4
IC50 [2]: 0.15 nM
Ki [3]: 27.7 nM

CCC(=O)C1C(c2ccc(C)cc2)CC2CCC1N2C (configuration not stated)
Potency ratio [4]: 0.06
Ki [3]: 65 nM

CCC(=O)C1C(c2ccc3c(CC)c(OC)ccc3c2)CC2CCC1N2C (configuration not stated)
Ki [1]: 7.55 nM
Potency ratio [4]: 4.1
IC50 [2]: 30.8 nM
Ki [3]: 3360 nM

CCC(=O)C1C(c2ccc(C(C)C)c3ccccc23)CC2CCC1N2C (configuration not stated)
Ki [1]: 136 nM
Potency ratio [4]: 2
IC50 [2]: 225 nM
Ki [3]: > 10000 nM

CCC(=O)C1C(c2ccc(CC)c3ccccc23)CC2CCC1N2C (configuration not stated)
Ki [1]: 175 nM
Potency ratio [4]: 0.7
IC50 [2]: 75.1 nM
Ki [3]: 4770 nM

CCC(=O)C1C(c2ccc(C)c3ccccc23)CC2CCC1N2C (configuration not stated)
Ki [1]: 8.99 nM
Potency ratio [4]: 3
IC50 [2]: 25.1 nM
Ki [3]: 163 nM

CCC(=O)C1C(c2ccc3cc(OC)ccc3c2)CC2CCC1N2C (configuration not stated)
Ki [1]: 2.24 nM
Potency ratio [4]: 0.05
IC50 [2]: 0.13 nM

CCC(=O)C1C(c2ccc3ccccc3c2)CC2CCC1N2C (stereo in doubt; 8)
Potency ratio [4]: 0.3

CC(C)C(=O)C1C(c2ccc3ccccc3c2)CC2CCC1N2C (configuration not stated)
Ki [1]: 2.08 nM
Potency ratio [4]: 0.12
IC50 [2]: 0.25 nM
Ki [3]: 37.6 nM

CC(=O)C1C(c2cccc3ccccc23)CC2CCC1N2C (stereo in doubt; form 1) [listing 1 of 2 here]
Ki [1]: 217 nM
IC50 [2]: 97 nM

CCC(=O)C1C(c2cccc3ccccc23)CC2CCC1N2C (configuration not stated)
Potency ratio [4]: 0.3
Ki [3]: 49 nM

CCC(=O)C1C2CCC(CC1c1ccc3ccccc3c1)N2 (configuration not stated)
Ki [1]: 0.23 nM
Potency ratio [4]: 0.13
IC50 [2]: 0.03 nM
Ki [3]: 2.05 nM

CCC(=O)C1C(c2ccc3c([N+](=O)[O-])c(OC)ccc3c2)CC2CCC1N2C (configuration not stated)
Ki [1]: 15 nM
Potency ratio [4]: 10
IC50 [2]: 148 nM

CC(=O)C1C(c2cccc3ccccc23)CC2CCC1N2C (stereo in doubt; form 1) [listing 2 of 2 here]
Potency ratio [4]: 0.45

CCC(=O)C1C(c2ccc3ccccc3c2)CC2CCC1N2C (stereo in doubt) [listing 2 of 2 here]
Potency ratio [4]: 0.15
